Published values gathered from unrelated publications.
Target: Inhibitor of nuclear factor kappa-B kinase subunit epsilon (IKBKE, Homo sapiens, UniProt Q14164)
Observed: enzyme activity
Action: inhibitor
One construct used (Q14164 1-716): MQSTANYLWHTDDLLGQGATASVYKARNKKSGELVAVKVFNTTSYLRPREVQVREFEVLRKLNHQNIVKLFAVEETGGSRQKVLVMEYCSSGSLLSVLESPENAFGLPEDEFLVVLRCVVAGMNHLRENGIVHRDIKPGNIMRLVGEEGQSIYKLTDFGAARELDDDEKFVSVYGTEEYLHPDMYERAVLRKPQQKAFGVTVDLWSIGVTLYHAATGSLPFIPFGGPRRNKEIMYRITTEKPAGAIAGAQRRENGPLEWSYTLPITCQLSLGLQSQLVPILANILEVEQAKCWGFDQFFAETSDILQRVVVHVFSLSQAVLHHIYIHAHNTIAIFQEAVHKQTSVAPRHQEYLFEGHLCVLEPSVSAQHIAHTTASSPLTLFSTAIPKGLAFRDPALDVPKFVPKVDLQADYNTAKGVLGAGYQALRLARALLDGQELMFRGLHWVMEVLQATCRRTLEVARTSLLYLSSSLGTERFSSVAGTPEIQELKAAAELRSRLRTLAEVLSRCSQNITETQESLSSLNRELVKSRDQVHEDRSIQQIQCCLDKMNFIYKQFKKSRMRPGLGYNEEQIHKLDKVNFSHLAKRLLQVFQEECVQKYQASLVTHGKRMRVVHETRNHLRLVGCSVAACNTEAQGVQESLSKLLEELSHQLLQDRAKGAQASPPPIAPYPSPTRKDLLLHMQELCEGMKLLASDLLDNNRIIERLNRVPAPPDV

O=C(NCCCNc1nc(Nc2cccc(NC(=O)N3CCCC3)c2)ncc1I)c1cccs1  remaining activity (radiometric; 1 µM): 2%
O=c1cc(-c2cccc3c2Sc2ccccc2S3)oc(N2CCOCC2)c1  remaining activity (0.5 µM): 96.5%
Cn1c(=O)n(-c2ccc(C(C)(C)C#N)cc2)c2c3cc(-c4cnc5ccccc5c4)ccc3ncc21  remaining activity (10 µM): 86%
O=C(Nc1cnn(-c2csc(C(=O)NC3COC3)c2)c1)Nc1ccccc1Cl  remaining activity (5 µM): 110%
Cc1ccc(C(=O)Nc2ccc(CN3CCN(C)CC3)c(C(F)(F)F)c2)cc1C#Cc1cnc2cccnn12  remaining activity (23.5 nM): 99%
CCN(CC)CCNC(=O)c1c(C)[nH]c(/C=C2\C(=O)Nc3ccc(Cl)cc32)c1C  remaining activity (0.5 µM): 29.4%
O=C(Nc1cnn(-c2csc(C(=O)NC3COC3)c2)c1)Nc1c(F)cccc1Cl  remaining activity (5 µM): 96.8%
NS(=O)(=O)c1ccc(CNc2nc(Nc3cccc(CN4CCOCC4)c3)ncc2Br)cc1  remaining activity (radiometric; 1 µM): 32%
O=c1c2ccccc2[nH]c(=S)n1CCN1CCC(=C(c2ccc(F)cc2)c2ccc(F)cc2)CC1  remaining activity (0.5 µM): 101%
FC(F)c1nc2ccccc2n1-c1nc(N2CCOCC2)nc(N2CCOCC2)n1  remaining activity (10 µM): 84%
NS(=O)(=O)c1ccc(CNc2nc(Nc3cccc(NC(=O)N4CCCC4)c3)ncc2Br)cc1  remaining activity (radiometric; 1 µM): 35%
CC(C)(C)c1nc(-c2cccc(NS(=O)(=O)c3c(F)cccc3F)c2F)c(-c2ccnc(N)n2)s1  remaining activity (radiometric; 1 µM): 97%
COc1cc(Nc2cnc(C#N)c(O[C@H](C)CN(C)C)n2)ncc1-c1cnn(C)c1  remaining activity (radiometric; 10 µM): 84%
Cc1cnc(NC2CCOCC2)nc1-n1cnc(C(=O)NC(CN)c2cc(F)cc(Cl)c2)c1 (stereo not drawn)  remaining activity (radiometric; 1 µM): 64%
O=C(NCCCNc1nc(Nc2cccc(NC(=O)N3CCCC3)c2)ncc1C1CC1)C1CCC1  remaining activity (radiometric; 1 µM): 3%
